Test results: article PMC8419008 (Structure (London, England : 1993), 2021)
Residue numbers refer to the chain shown, from its start. Entries after “also recorded” stand apart in the source; their conditions may differ.

Legend:
PHA7 (PLEKHA7 PH domain) = target: T1, PHA7 (PLEKHA7 PH domain) (Homo sapiens, UniProt Q6IQ23); assay: Liposome co-sedimentation assay; type: binding; conditions: pure diC16-PC liposomes or liposomes containing 10% molar diC16-PIP; SDS-PAGE
T1 sequence (Q6IQ23 164-285): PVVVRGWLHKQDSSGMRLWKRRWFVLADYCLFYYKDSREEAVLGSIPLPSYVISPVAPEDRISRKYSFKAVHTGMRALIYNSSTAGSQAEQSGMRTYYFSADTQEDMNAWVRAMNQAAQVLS
In short: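 Small unilamellar vesicles made by bath sonication until translucent, from 100% diC16-PC or 9/1 diC16-PC/diC16-PI(4,5)P2 at 3 mg/mL. 200 uL vesicles mixed with 20 uM PH domain solution, 2 h at room temperature. Airfuge spin at 91,000 rpm for 20 h; supernatant and pellet analysed by SDS-PAGE.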

[1] = target: T2, PHA7 (PLEKHA7 PH domain, wild-type) (Homo sapiens, UniProt Q6IQ23); assay: 1H/15N HSQC NMR chemical shift perturbation of 15N-labeled PHA7; type: binding; conditions: 15°C; for NMR spectral change of PHA7 on incubation with nanodiscs: 1.5 molar equivalents of nanodiscs, 100% diC16-PC or 10% molar diC16-PIP; for NMR spectral perturbation / binding of PHA7: soluble or short-chain ligand, 1.5 molar equivalents
T2 sequence (Q6IQ23 164-285): T1 sequence (Q6IQ23 164-285)
In short: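 Human PLEKHA7 PH domain expressed as a GST fusion in E. coli BL21 in M9 with (15NH4)2SO4, then cleaved with HRV 3C, purified by cation exchange and gel filtration. Added directly to preformed MSP1D1Δh5 nanodiscs (100% diC16-PC, or 9/1 diC16-PC with diC16-PI(3,4,5)P3, -PI(4,5)P2 or -PI(3,4)P2). Read-out: 1H/15N chemical shift perturbations.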

[2] = target: T3, PHA7-D175K (PLEKHA7 PH domain mutant) (Homo sapiens, UniProt Q6IQ23, D175K); assay: ITC titration of mutant PHA7-D175K with soluble IP headgroups or PIP nanodiscs; type: binding; conditions: soluble IP headgroups; for Kd: read-out: ITC Kd, PHA7-D175K, 23°C, single-site binding model, average of triplicate; for greater affinity of PHA7-D175K compared to wild-type: ITC
T3 sequence (Q6IQ23 164-285 D175K): T1 sequence (Q6IQ23 164-285) with D12K
In short: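 ITC run at 23°C in 15 mM Tris pH 7.6, 70 mM NaCl, 0.5 mM TCEP. Cell held 50 μM protein; syringe held 0.5 mM soluble IP headgroup. Protein concentration was set by A280. Integrated heats were fitted to a single-site binding model to obtain dissociation constants.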

[3] = target: T4, PLEKHA7 PH domain (PHA7, wild-type) (Homo sapiens, UniProt Q6IQ23); assay: ITC titration of wild-type PHA7 with soluble IP headgroups or PIP nanodiscs; conditions: read-out: ITC Kd, PHA7; soluble IP headgroups; 23°C; single-site binding model; average of triplicate
T4 sequence (Q6IQ23 164-285): T1 sequence (Q6IQ23 164-285)

Compound | co-sedimentation of PHA7 with liposomes (PHA7 (PLEKHA7 PH domain)) | NMR spectral change of PHA7 on incubation with nanodiscs [1] | Kd [2] [µM] | greater affinity of PHA7-D175K compared to wild-type [2] | Kd [3] [µM] | NMR spectral perturbation / binding of PHA7 [1]
phosphatidyl inositol (3,4,5) triphosphate [PI(3,4,5)P3] | abundant co-sedimentation | effectively obliterated |  |  |  | 
O=P(O)(O)O[C@@H]1[C@H](O)[C@H](O)[C@@H](OP(=O)(O)O)[C@H](OP(=O)(O)O)[C@H]1O [IP(4,5)P2, inositol (1,4,5) triphosphate] |  |  | 10.7 ± 0.2 | three-fold | 30.5 ± 0.6 | 
CCCCCCCC(=O)OC[C@H](COP(=O)(O)OC1[C@H](O)[C@H](O)C(O)[C@H](O)[C@H]1O)OC(=O)CCCCCCC (stereo partly drawn) [diC8-PI] |  |  |  |  |  | no perturbations; also recorded: does not bind
O=P(O)(O)OC1[C@H](O)[C@H](OP(=O)(O)O)C(OP(=O)(O)O)[C@H](OP(=O)(O)O)[C@H]1O (stereo partly drawn) [IP(3,4,5)P3, inositol (1,3,4,5) tetraphosphate] |  |  | 3.5 ± 0.5 | nine-fold | 30.1 ± 2.3 | weak binding interaction with fast exchange binding dynamics
CCCCCCCCCCCCCCCC(=O)OC[C@H](COP(=O)([O-])OCC[N+](C)(C)C)OC(=O)CCCCCCCCCCCCCCC [diC16-PC, dipalmitoyl-phosphatidyl-choline] | does not sediment | no detectable NMR spectral changes |  |  |  | 
